The text below walks through data of ChEMBL document CHEMBL1123413, “Synthesis and biological evaluation of 1-(1,2-benzisothiazol-3-yl)- and (1,2-benzisoxazol-3-yl)piperazine derivatives as potential antipsychotic agents” (J Med Chem, 1986).

Data set [1] is described as follows: Binding affinity against imipramine receptor was measured using radioligand ([3H]-imipramine) binding assay. Set-up: species or system Rattus norvegicus.
Data set [2] deals with T1, Adrenergic receptor alpha-2 (Rattus norvegicus, UniProt P22086+P19328+P22909).
T1 sequence (P22086 whole entry): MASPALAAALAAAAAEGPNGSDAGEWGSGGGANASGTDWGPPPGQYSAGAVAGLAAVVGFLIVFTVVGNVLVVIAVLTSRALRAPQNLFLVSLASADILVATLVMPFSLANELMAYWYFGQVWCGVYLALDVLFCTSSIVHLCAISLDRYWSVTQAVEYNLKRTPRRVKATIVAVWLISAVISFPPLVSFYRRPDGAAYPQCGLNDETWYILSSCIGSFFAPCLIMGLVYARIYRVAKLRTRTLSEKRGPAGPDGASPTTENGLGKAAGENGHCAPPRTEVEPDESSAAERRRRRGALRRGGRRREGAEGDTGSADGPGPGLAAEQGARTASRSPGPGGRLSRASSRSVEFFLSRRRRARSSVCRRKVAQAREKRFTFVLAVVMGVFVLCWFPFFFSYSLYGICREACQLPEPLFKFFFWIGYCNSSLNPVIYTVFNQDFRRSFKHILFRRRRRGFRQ
T1 sequence (P19328 whole entry): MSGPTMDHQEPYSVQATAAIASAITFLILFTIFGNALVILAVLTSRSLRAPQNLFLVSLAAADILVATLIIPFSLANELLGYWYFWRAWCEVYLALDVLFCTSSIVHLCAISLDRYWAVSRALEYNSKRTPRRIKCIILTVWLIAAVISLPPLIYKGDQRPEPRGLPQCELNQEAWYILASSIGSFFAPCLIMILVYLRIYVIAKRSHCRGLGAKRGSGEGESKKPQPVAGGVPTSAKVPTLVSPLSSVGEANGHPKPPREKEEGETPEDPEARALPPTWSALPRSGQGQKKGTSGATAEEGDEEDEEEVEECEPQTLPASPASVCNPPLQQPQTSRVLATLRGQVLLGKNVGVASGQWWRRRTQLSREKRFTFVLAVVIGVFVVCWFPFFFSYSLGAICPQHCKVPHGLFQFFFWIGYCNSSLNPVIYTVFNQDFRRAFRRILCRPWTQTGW
T1 sequence (P22909 whole entry): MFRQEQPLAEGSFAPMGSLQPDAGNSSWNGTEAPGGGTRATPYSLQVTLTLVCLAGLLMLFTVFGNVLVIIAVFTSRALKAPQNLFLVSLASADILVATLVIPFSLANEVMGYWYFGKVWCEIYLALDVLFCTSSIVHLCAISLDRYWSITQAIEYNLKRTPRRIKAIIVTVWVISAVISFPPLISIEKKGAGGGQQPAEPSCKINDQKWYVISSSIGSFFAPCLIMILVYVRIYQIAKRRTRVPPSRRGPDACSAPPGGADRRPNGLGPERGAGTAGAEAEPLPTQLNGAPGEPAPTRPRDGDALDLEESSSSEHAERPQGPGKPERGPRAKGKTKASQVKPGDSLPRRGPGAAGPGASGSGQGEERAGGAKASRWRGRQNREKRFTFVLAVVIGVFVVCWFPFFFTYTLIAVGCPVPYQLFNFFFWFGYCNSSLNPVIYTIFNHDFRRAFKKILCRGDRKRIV
In words: Binding affinity against alpha-2 adrenergic receptor was measured using radioligand ([3H]clonidine) binding assay. In kind it is protein assay.

Data set [3] can be described thus: Lethal dose after intraperitoneal administration in mouse. In kind it is toxicity, organism-based. The note with it: in vivo, ip, read-out: ALD50.
The species named for a further data set is Rattus norvegicus. In words: Compound was tested for inhibition of ethanol potentiation in rat. It counts as functional. The method in brief:
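Nonfasted male rats received test drug or vehicle (distilled H2O or 0.5% methocel). EtOH (10 mL of 20% solution/kg, ip) followed at 15, 30, 60 or 120 min post-drug; the vehicle group got it at 15 min. Rats were watched about 10–15 min for loss of righting reflex lasting 1 min. Dose response at peak time used 10/dose; ED50 by Berkson.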

A short description of data set [4]: Binding affinity against Muscarinic acetylcholine receptor was measured using radioligand ([3H]QNB) binding assay.
Data set [5] can be described thus: Binding affinity against glycine receptor was measured using radioligand ([3H]strychnine) binding assay.

`Cl.O=C1CC2(CCCC2)CC(=O)N1CCCCN1CCN(c2nsc3ccccc23)CC1` [TIOSPIRONE HYDROCHLORIDE]: the IC50 in data set [1], in data set [2], in data set [4] and in data set [5] was greater than 1 µM in each case. Further, the LD50 in data set [3] came out at 1530 mg/kg. Besides, the median effective dose (ED50) (as a rule, the dose at which the effect has come halfway, by size or by number of responders) in the data set listed under Rattus norvegicus was determined as 9.3 mg/kg.
